Assay results of several laboratories.
Protocols differ between the studies behind these lines.
KCNH2: Voltage-gated inwardly rectifying potassium channel KCNH2 (KCNH2, Homo sapiens, UniProt Q12809)
UGT2B7: UDP-glucuronosyltransferase 2B7 (UGT2B7, Homo sapiens, UniProt P16662)

O=c1c2ccccc2c(Cc2ccc(Cl)cc2)nn1C1CCCNCC1 (centres unmarked) — inhibition (KCNH2; ion current, inhibitor, patch clamp; HEK293; 10 µM): 97%
CC(=O)c1cc(C(=O)N[C@@H](C)Cn2ccc(-c3ccc(C#N)c(Cl)c3)n2)[nH]n1 — IC50 (UGT2B7; enzyme activity, inhibitor; human, liver microsomes): > 50 µM
O=C(Nc1cccc(C(F)(F)F)c1)N1CCN(c2cccc(C(F)(F)F)c2)CC1 — inhibition (KCNH2; ion current, inhibitor, patch clamp; HEK293; 10 µM): 85%
C=C1CC[C@@H]2[C@](C)(CO[C@@H]3O[C@H](CO)[C@@H](O)[C@H](O)[C@H]3O)CCC[C@@]2(C)[C@@H]1CCC1=CCOC1=O — inhibition (UGT2B7; enzyme activity, inhibitor; 100 µM, pH 7.4): 42%
CC(C)=CCCC(C)c1ccc(C)cc1 (centres unmarked) — IC50 (UGT2B7; enzyme activity, inhibitor): > 200 µM
C=C1CC[C@@H]2[C@](C)(CO)[C@H](O)CC[C@@]2(C)[C@@H]1CCC1=CCOC1=O — inhibition (UGT2B7; enzyme activity, inhibitor; 100 µM, pH 7.4): 95%
CNC(=O)[C@@]12C[C@@H]1[C@@H](n1cnc3c(NCCc4ccc(O)c(OC)c4)nc(C#Cc4ccco4)nc31)[C@H](O)[C@@H]2O — inhibition (KCNH2; ion current, inhibitor; 10 µM): > 50%
C=C1CCC2C(C)(CO)C(=O)CCC2(C)C1CCC1=CCOC1=O (centres unmarked) — Ki (UGT2B7; enzyme activity, inhibitor): 4.2 µM
CN(CCC(=O)O)C(=O)c1ccc2c(c1)CC[C@@H]1[C@@H]2CC[C@]2(C)C(c3cncc(F)c3)=CC[C@@H]12 — IC50 (UGT2B7; enzyme activity, inhibitor): > 30 µM
C[C@@H](Cn1ccc(-c2ccc(C#N)c(Cl)c2)n1)NC(=O)c1cc([C@@H](C)O)[nH]n1 — IC50 (UGT2B7; enzyme activity, inhibitor; human, liver microsomes): > 100 µM
CON=C(N)c1ccc(-c2ccc(-c3ccc(C(N)=NOC)cc3)o2)cc1 — Km (Cytochrome P450 4F2 (Homo sapiens, UniProt P78329); enzyme activity, substrate): 0.7 µM
